Data set [1] in a line: Toxicity measured in CEM cells in the absence of virus. The data set is classed as cell-based. As to conditions: human, CEM cells (CCRF-CEM); read-out: TC50 (the source's name).
For data set [2], the target named is Human immunodeficiency virus type 1 protease (Human immunodeficiency virus 1, UniProt Q72874). In words: HIV-1 protease inhibition. Summed up:
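Affinity-purified HIV-1 protease (1.5 nM final) with 40 µM peptide substrate His-Lys-Ala-Arg-Val-Leu-(p-NO2-Phe)-Glu-Ala-Nle-Ser-NH2 and 1.0% DMSO. Buffer: 80 mM MES, 160 mM NaCl, 1.0 mM DTT, 1.0 mM EDTA, 0.1% PEG 8000, pH 6.2. Incubated 60 min at 37 °C, then quenched with TFA (2% final). Products separated by reverse-phase HPLC and read at 220 nm. Percent control derived from % conversion with vs without inhibitor; IC50 then determined.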

In data set [3] the test system is Human immunodeficiency virus 1. In words: Antiviral activity in HIV infected CEM cells as effective concentration at which 50% of the cells are protected from cytopathic effect. The data set is classed as functional, organism-based. The conditions noted are these: Human immunodeficiency virus 1, CCRF-CEM. Summed up: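 HIV-IIIB-infected human lymphocyte-derived CEM cells. EC50 is the drug concentration at which 50% of cells are protected from HIV cytopathic effects. Testing was done at Southern Research Institute.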

Usually IC50 stands for the concentration needed to halve the response being measured. High values mean weaker potency, low ones greater potency. In general, EC50 refers to the concentration at which the effect is half-maximal. High values mean lower potency in that assay, low ones higher potency in that assay. Consider `Cc1cc(SC2=C(O)OC(CCc3c[nH]c4ccccc34)(C(C)C)CC2=O)c(C(C)(C)C)cc1CO` (configuration not stated), for which the CC50 in data set [1] was 46000 nM. The IC50 in data set [2] turned out to be 0.72 nM. Further, the EC50 in data set [3] turned out to be 370 nM.

`Cc1cc(SC2=C(O)OC(CCc3ccco3)(C(C)C)CC2=O)c(C(C)(C)C)cc1CO` (configuration not stated): in data set [1], the CC50 was 190000 nM. The same compound gave an IC50 in data set [2] of 0.78 nM. In addition, in data set [3], the 50% effective concentration (EC50) was 750 nM.

Consider `Cc1cc(SC2=C(O)OC(CCc3ncsc3C)(C(C)C)CC2=O)c(C(C)(C)C)cc1CO` (configuration not stated), for which the CC50 in data set [1] came out at 208000 nM. Inhibition in data set [2] was half-maximal at 1.3 nM (IC50). Moreover, the midpoint of the response in data set [3], the EC50, lay at 1800 nM.

`Cc1cnc(CCC2(C(C)C)CC(=O)C(Sc3cc(C)c(CO)cc3C(C)(C)C)=C(O)O2)s1` (configuration not stated): the CC50 in data set [1] was 210000 nM. Further, 19 nM corresponded to half-maximal inhibition in data set [2] (IC50). The compound also displayed an EC50 in data set [3] of 1900 nM.

On to `Cc1cc(SC2=C(O)OC(CCc3ccc(CO)s3)(C(C)C)CC2=O)c(C(C)(C)C)cc1CO` (configuration not stated), for which, in data set [1], the CC50 was found to be 182000 nM. In addition, in data set [2], the IC50 was determined as 0.58 nM. This compound also showed an EC50 in data set [3] of 2500 nM.

For `Cc1cc(SC2=C(O)OC(CCc3ccncc3)(C(C)C)CC2=O)c(C(C)(C)C)cc1CO` (configuration not stated), in data set [1], the CC50 came out at 296000 nM. The same compound displayed an IC50 in data set [2] of 1.5 nM. The compound also registered an EC50 in data set [3] of 1500 nM.

For the compound `Cc1cc(SC2=C(O)OC(CCc3cc[nH]n3)(C(C)C)CC2=O)c(C(C)(C)C)cc1CO` (configuration not stated), the CC50 in data set [1] is 320000 nM. The same compound had an IC50 in data set [2] of 0.28 nM. Moreover, the EC50 in data set [3] amounted to 5600 nM.

For the compound `Cc1cc(SC2=C(O)OC(CCc3csc(N)n3)(C(C)C)CC2=O)c(C(C)(C)C)cc1CO` (configuration not stated), the CC50 in data set [1] is greater than 200000 nM. This compound gave a 50% inhibitory concentration (IC50) in data set [2] of 0.95 nM. Also, the EC50 in data set [3] was found to be 3500 nM.

As to `Cc1cc(SC2=C(O)O[C@@](CCc3ccsc3)(C(C)C)CC2=O)c(C(C)(C)C)cc1CO`, the CC50 in data set [1] turned out to be 95000 nM. Also, the IC50 in data set [2] worked out at 11.5 nM. For the same compound, the EC50 in data set [3] was determined as 14000 nM.

Regarding `Cc1cc(SC2=C(O)OC(CCc3ccc4[nH]ccc4c3)(C(C)C)CC2=O)c(C(C)(C)C)cc1CO` (configuration not stated), the CC50 in data set [1] came out at 46000 nM. In data set [2], half-maximal inhibition (IC50) required 0.98 nM. Further, in data set [3], the EC50 worked out at 680 nM.

With `Cc1cc(SC2=C(O)OC(CCc3csc(C(C)C)n3)(C(C)C)CC2=O)c(C(C)(C)C)cc1CO` (configuration not stated), the CC50 in data set [1] was 91000 nM. Also, in data set [2], the IC50 was determined as 1.6 nM. For the same compound, in data set [3], the EC50 was determined as 23000 nM.

`Cc1cc(SC2=C(O)OC(CCc3scnc3C(C)C)(C(C)C)CC2=O)c(C(C)(C)C)cc1CO` (configuration not stated): the CC50 in data set [1] is 102000 nM. The same compound returned an IC50 in data set [2] of 0.8 nM. Further, in data set [3], the EC50 came out at 1200 nM.

For the compound `Cc1cc(SC2=C(O)OC(CCc3cncnc3)(C(C)C)CC2=O)c(C(C)(C)C)cc1CO` (configuration not stated), in data set [1], the CC50 is greater than 200000 nM. The compound further displayed an IC50 in data set [2] of 17 nM. For the same compound, in data set [3], it took 1200 nM to reach a half-maximal effect (EC50).

Compound `O=c1cc(-c2ccccc2)oc(O)c1Sc1ccccc1` registered an IC50 in data set [2] of 3000 nM.

Consider `Cc1cc(SC2=C(O)OC(CCc3cnc(N)nc3)(C(C)C)CC2=O)c(C(C)(C)C)cc1CO` (configuration not stated), for which the CC50 in data set [1] is greater than 200000 nM. The compound further had an EC50 in data set [3] of 5700 nM.

With `Cc1cc(SC2=C(O)OC(CCc3ccccn3)(C(C)C)CC2=O)c(C(C)(C)C)cc1CO` (configuration not stated), the CC50 in data set [1] was 249000 nM. This compound also gave an IC50 in data set [2] of 1.2 nM. This compound also gave an EC50 in data set [3] of 1500 nM.

As to `Cc1cc(SC2=C(O)OC(CCc3ncsc3C(C)C)(C(C)C)CC2=O)c(C(C)(C)C)cc1CO` (configuration not stated), the CC50 in data set [1] was found to be 52000 nM. This compound also yielded an IC50 in data set [2] of 5.8 nM. Also, the EC50 in data set [3] is 10000 nM.

Consider `Cc1cc(SC2=C(O)OC(CCc3cccs3)(C(C)C)CC2=O)c(C(C)(C)C)cc1CO` (configuration not stated), for which, in data set [1], the CC50 came out at 81000 nM. In data set [2], this compound showed a concentration for half-maximal inhibition (IC50) of 0.35 nM. This compound also gave a 50% effective concentration (EC50) in data set [3] of 500 nM.

For `Cc1cc(SC2=C(O)OC(CCc3cscn3)(C(C)C)CC2=O)c(C(C)(C)C)cc1CO` (configuration not stated), the CC50 in data set [1] came out at 141000 nM. For the same compound, the IC50 in data set [2] is 1.3 nM. Besides, a half-maximal response in data set [3] (EC50) required 2800 nM.

On to `Cc1cc(SC2=C(O)OC(CCc3sccc3C)(C(C)C)CC2=O)c(C(C)(C)C)cc1CO` (configuration not stated), for which, in data set [1], the CC50 was determined as 80000 nM. The same compound had a 50% effective concentration (EC50) in data set [3] of 280 nM.

Take `Cc1cc(SC2=C(O)OC(CCC3CCCO3)(C(C)C)CC2=O)c(C(C)(C)C)cc1CO` (configuration not stated): the IC50 in data set [2] amounted to 5 nM.
